Experimental data: ChEMBL document CHEMBL1153250, “Discovery and SAR of novel, potent and selective hexahydrobenzonaphthyridinone inhibitors of poly(ADP-ribose)polymerase-1 (PARP-1)” (Bioorg Med Chem Lett, 2010)
Active and inactive are the calls of the source. No cut-off for these calls is given here.

Legend:
[1] = target: T1, Poly [ADP-ribose] polymerase 1 (Homo sapiens, UniProt P09874); assay: Inhibition of human PARP1 by scintillation proximity assay
[2] = target: T1, Poly [ADP-ribose] polymerase 1; assay: Inhibition of PARP1 in human HeLa cells assessed as inhibition of hydrogen peroxide-induced poly(ADP-ribosyl)ation; format: cell-based
[3] = target: T1, Poly [ADP-ribose] polymerase 1; assay: Inhibition of human PARP1 at 1 uM by scintillation proximity assay
[4] = target: T2, Poly [ADP-ribose] polymerase 2 (Homo sapiens, UniProt Q9UGN5); assay: Inhibition of PARP2 at 1 uM
T2 sequence (Q9UGN5 whole entry): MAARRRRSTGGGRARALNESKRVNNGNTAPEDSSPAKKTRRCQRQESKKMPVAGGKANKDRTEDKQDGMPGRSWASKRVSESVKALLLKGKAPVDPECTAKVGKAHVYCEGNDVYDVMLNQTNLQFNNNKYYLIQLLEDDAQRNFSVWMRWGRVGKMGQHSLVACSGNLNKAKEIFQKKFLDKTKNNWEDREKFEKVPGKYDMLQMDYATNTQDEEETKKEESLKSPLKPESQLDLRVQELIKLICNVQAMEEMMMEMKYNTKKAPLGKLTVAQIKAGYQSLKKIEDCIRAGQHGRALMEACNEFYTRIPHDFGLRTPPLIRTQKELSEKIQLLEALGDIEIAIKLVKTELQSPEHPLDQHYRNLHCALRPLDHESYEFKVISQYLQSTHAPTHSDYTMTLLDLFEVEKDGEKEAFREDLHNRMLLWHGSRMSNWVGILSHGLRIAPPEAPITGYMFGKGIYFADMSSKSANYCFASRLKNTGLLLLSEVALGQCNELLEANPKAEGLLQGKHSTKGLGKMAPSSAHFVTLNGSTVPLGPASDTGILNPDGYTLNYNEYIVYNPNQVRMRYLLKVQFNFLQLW

[5] = Inhibition of Cytochrome P450 at 10 uM; format: ADME
[6] = Oral bioavailability in rat at 3 mg/kg; format: ADME, organism-based; details: in vivo
In short: (§1)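 Rats received the compound both intravenously and orally, each at 3 mg/kg. Reported PK parameters are half-life (h), volume of distribution (L/kg), clearance (ml/min/kg), oral bioavailability (%F) and oral AUC (μM h).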

[7] = AUC in rat at 3 mg/kg, po; format: ADME, organism-based; parameters: dose 3 mg/kg, route oral; details: plasma; in short: as §1
[8] = target: Protein mono-ADP-ribosyltransferase PARP4 (Homo sapiens, UniProt Q9UKK3); assay: Inhibition of VPARP
Protein mono-ADP-ribosyltransferase PARP4, sequence (Q9UKK3 whole entry): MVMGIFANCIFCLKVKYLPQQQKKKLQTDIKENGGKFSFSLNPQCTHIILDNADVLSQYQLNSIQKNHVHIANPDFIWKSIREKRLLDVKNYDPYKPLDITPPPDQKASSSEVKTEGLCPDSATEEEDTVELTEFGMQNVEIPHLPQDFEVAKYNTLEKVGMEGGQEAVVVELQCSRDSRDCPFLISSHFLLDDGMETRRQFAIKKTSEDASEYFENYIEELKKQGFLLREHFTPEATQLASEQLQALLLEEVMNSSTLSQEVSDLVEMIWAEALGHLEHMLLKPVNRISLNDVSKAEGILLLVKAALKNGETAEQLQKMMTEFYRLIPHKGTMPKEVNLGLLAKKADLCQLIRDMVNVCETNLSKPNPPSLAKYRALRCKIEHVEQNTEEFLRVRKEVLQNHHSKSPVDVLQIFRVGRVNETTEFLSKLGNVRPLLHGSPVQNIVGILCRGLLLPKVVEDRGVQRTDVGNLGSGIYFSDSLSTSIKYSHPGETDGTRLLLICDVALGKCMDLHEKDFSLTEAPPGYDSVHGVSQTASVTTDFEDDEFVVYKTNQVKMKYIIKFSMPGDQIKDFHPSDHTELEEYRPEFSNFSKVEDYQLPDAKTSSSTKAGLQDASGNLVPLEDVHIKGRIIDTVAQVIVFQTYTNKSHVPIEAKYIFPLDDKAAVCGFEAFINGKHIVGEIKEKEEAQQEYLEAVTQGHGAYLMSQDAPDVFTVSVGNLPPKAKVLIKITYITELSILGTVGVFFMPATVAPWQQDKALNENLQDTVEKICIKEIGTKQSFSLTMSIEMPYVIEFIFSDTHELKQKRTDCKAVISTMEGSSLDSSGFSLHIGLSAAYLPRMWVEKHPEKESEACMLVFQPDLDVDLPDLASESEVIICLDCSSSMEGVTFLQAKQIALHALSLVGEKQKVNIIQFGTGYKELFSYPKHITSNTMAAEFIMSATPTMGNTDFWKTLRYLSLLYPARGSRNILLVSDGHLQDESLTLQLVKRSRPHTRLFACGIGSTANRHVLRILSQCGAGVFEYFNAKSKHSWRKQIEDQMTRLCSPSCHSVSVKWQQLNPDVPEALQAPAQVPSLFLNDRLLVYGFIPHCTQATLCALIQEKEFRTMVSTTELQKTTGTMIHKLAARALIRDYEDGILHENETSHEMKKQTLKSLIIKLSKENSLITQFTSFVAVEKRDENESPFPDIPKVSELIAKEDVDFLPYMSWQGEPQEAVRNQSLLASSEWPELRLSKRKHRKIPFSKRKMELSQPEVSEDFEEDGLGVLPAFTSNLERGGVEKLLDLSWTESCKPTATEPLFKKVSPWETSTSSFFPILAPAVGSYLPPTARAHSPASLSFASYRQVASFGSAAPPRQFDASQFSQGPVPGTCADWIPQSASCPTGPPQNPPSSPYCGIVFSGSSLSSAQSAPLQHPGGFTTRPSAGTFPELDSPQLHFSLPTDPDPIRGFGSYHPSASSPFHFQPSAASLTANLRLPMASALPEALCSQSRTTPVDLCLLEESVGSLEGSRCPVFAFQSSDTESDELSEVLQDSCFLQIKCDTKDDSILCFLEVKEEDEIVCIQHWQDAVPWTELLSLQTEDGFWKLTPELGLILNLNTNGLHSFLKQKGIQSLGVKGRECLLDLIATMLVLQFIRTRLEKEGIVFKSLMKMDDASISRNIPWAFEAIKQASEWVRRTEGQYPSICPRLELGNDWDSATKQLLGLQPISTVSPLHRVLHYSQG

Rattus norvegicus = assay: Volume of distribution in rat at 3 mg/kg, iv and po; format: ADME, organism-based; parameters: dose 3 mg/kg, route oral; details: in vivo; in short: as §1
[9] = Half life in rat at 3 mg/kg, iv and po; format: ADME, organism-based; parameters: dose 3 mg/kg, route oral; details: in vivo; in short: as §1
[10] = target: T2, Poly [ADP-ribose] polymerase 2; assay: Inhibition of PARP2
[11] = target: T3, Protein mono-ADP-ribosyltransferase PARP3 (Homo sapiens, UniProt Q9Y6F1); assay: Inhibition of PARP3
T3 sequence (Q9Y6F1 whole entry): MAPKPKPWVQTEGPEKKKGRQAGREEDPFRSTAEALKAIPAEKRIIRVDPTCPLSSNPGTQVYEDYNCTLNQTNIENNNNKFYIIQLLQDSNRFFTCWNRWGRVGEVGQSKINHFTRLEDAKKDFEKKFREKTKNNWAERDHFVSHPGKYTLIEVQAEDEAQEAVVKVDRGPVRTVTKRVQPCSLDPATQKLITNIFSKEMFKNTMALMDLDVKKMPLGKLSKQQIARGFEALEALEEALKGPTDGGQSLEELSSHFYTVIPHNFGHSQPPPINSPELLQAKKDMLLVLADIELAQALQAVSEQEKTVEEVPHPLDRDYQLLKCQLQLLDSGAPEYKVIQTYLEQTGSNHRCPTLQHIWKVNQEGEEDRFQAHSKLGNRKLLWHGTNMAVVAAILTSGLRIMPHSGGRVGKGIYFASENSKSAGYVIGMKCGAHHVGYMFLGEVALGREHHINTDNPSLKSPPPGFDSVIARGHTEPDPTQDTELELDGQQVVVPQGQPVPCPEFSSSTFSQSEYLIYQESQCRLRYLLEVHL

[12] = target: Voltage-gated inwardly rectifying potassium channel KCNH2 (Homo sapiens, UniProt Q12809); assay: Binding affinity to potassium channel IKr at 10 uM
Voltage-gated inwardly rectifying potassium channel KCNH2, sequence (Q12809 whole entry): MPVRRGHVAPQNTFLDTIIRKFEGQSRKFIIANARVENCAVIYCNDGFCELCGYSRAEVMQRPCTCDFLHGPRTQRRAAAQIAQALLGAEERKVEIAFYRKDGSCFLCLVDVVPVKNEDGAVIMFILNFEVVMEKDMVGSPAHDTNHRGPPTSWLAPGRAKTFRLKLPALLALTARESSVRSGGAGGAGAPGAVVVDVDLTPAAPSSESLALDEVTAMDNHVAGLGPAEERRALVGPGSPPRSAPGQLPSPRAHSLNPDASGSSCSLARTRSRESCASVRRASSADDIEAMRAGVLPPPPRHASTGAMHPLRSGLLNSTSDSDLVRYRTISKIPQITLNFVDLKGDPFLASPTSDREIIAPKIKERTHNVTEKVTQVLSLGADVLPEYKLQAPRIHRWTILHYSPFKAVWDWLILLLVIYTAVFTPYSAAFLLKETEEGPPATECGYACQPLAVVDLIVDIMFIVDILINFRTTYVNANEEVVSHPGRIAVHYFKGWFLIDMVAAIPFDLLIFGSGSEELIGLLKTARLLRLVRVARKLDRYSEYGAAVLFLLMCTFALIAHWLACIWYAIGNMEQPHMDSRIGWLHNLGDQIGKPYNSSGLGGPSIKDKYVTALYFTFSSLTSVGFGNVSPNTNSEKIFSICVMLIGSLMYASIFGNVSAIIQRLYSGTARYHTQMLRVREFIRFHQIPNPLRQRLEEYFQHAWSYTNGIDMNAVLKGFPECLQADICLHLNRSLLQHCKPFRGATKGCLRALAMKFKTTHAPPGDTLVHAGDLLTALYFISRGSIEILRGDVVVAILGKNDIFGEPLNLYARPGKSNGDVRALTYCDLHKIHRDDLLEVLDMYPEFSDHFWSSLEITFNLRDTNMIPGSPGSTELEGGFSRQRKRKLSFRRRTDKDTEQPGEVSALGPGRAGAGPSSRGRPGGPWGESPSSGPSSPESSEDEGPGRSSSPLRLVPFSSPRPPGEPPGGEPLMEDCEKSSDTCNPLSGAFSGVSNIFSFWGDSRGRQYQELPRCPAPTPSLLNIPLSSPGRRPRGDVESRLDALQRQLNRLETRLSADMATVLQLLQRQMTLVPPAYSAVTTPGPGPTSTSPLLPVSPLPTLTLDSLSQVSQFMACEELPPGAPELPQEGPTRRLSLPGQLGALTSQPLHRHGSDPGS

[13] = Intrinsic clearance in rat liver microsomes; format: ADME, Microsome
[14] = target: T4, Poly [ADP-ribose] polymerase tankyrase-1 (Homo sapiens, UniProt O95271); assay: Inhibition of Tankyrase 1
T4 sequence (O95271 whole entry): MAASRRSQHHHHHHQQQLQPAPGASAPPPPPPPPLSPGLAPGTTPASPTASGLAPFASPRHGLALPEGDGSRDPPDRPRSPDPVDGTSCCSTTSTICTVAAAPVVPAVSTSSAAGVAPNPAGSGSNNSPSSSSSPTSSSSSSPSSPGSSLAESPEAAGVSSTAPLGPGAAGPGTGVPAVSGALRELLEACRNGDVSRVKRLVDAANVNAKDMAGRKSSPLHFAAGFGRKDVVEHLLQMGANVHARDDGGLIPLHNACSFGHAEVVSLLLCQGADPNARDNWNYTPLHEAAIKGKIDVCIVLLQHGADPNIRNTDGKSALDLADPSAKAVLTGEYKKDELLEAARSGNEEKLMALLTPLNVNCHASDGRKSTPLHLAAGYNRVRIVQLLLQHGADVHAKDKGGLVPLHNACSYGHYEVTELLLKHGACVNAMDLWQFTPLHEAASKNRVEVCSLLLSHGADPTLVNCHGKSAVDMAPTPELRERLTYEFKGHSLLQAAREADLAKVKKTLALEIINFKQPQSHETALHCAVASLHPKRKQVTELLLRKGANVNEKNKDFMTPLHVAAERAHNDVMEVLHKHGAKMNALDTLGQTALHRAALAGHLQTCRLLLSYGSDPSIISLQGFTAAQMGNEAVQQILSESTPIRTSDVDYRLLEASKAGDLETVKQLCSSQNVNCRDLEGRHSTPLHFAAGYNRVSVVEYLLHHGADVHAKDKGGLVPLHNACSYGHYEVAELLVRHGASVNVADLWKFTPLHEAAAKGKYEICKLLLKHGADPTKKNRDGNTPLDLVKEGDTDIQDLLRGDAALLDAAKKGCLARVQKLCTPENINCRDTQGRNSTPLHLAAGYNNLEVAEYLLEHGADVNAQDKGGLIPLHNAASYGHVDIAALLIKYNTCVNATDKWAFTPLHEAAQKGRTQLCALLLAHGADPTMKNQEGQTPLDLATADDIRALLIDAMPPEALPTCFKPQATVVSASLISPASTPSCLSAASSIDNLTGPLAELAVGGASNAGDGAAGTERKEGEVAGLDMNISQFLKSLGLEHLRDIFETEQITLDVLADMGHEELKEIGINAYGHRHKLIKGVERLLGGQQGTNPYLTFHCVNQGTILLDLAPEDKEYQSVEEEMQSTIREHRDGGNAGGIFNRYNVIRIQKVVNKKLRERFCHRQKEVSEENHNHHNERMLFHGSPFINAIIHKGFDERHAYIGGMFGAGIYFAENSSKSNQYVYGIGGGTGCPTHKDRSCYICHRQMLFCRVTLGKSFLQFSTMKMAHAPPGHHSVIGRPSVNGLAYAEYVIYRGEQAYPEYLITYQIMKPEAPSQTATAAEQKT

[15] = Inhibition of Tankyrase at 1 uM

T1 sequence (P09874 whole entry): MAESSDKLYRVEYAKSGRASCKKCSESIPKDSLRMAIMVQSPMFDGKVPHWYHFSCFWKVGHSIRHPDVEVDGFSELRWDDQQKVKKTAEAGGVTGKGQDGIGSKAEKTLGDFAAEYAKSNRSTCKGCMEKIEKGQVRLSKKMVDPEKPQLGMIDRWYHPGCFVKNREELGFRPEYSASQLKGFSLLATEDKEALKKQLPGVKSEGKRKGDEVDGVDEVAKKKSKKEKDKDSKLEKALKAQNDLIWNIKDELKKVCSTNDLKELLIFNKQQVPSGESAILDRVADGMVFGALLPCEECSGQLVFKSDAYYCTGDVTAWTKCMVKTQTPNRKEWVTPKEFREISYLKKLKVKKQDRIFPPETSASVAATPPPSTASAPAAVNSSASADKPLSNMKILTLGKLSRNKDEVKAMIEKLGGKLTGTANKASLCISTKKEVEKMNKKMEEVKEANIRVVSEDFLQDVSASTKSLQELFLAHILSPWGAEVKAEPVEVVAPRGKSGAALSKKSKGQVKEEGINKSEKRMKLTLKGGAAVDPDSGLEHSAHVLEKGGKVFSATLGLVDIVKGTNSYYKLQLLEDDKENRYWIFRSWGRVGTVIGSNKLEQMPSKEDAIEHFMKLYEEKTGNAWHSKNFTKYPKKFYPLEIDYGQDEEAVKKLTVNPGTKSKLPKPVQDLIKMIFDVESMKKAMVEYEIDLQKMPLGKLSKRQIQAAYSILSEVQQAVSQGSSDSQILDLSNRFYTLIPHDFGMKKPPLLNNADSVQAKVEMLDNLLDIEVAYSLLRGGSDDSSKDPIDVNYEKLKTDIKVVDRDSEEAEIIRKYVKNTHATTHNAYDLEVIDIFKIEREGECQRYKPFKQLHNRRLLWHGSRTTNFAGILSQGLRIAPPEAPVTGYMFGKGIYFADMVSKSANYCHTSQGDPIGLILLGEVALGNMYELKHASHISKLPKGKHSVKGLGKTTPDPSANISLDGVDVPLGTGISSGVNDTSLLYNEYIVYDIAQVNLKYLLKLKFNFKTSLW

SMILES	IC50 [1]	EC50 [2]	other results
O=C1NCC2c3c(cccc31)CCN2C(=O)C1CCNC1 (stereo not drawn)	0.001 µM	3.2 µM	
COc1ccc(CC(=O)N2CCc3cccc4c3C2CNC4=O)cc1 (stereo not drawn)	0.006 µM	0.16 µM	
CN(C)C(=O)CCC(=O)N1CCc2cccc3c2C1CNC3=O (stereo not drawn)	0.009 µM	2.8 µM	
O=C1NCC2c3c(cccc31)CCN2C(=O)c1cccc(C(=O)N2CCCNCC2)c1 (stereo not drawn)	0.05 µM		
O=C1NCC2c3c(cccc31)CCN2C(=O)CCc1ccccc1 (stereo not drawn)	0.004 µM	0.35 µM	
O=C1CC2NCCc3cccc(c32)N1 (stereo not drawn)			inhibition [3]: inactive; inhibition [4]: inactive
COc1cccc(CC(=O)N2CCc3cccc4c3C2CNC4=O)c1 (stereo not drawn)	0.005 µM	1.2 µM	
O=C1NCC2c3c(cccc31)CCN2C(=O)Nc1ccccc1 (stereo not drawn)	0.011 µM	1.1 µM	
O=C1NCC2c3c(cccc31)CCN2C(=O)Cc1ccncc1 (stereo not drawn)	0.01 µM	4.6 µM	
O=C1NCC2c3c(cccc31)CCN2C(=O)c1ccccc1Cl (stereo not drawn)	0.035 µM		
O=C1NCC2c3c(cccc31)CCN2C(=O)Cc1cccnc1 (stereo not drawn)	0.001 µM	0.36 µM	Activity [5]: Not Active; bioavailability [6]: 51%; AUC [7]: 2300 nM·h; IC50 [8]: 0.44 µM; Vd (Rattus norvegicus): 3 L/kg; half-life [9]: 1.7 h; IC50 [10]: 0.001 µM; IC50 [11]: 0.05 µM; Activity [12]: Not Active; microsomal CLint [13]: 3 µL/min/mg; IC50 [14]: 3.5 µM
O=C1NCC2c3c(cccc31)CCN2C(=O)[C@@H]1CCCN1 (stereo partly drawn)	0.004 µM	0.18 µM	
O=C1NCC2c3c(cccc31)CCN2C(=O)C1CNC1 (stereo not drawn)	0.001 µM	0.66 µM	
O=C1NCC2c3c(cccc31)CCN2C(=O)c1ccc(Cl)cc1 (stereo not drawn)	0.007 µM	0.26 µM	
COc1ccccc1CC(=O)N1CCc2cccc3c2C1CNC3=O (stereo not drawn)	0.027 µM	1.7 µM	
O=C1NCC2c3c(cccc31)CCN2C(=O)Cc1ccccc1 (stereo not drawn)	0.008 µM	0.23 µM	
O=C1NCC2c3c(cccc31)CCN2C(=O)CCc1cnccn1 (stereo not drawn)	0.006 µM	0.33 µM	Activity [5]: Not Active; IC50 [8]: 0.66 µM; Vd (Rattus norvegicus): 2 L/kg; half-life [9]: 1.2 h; IC50 [10]: 0.001 µM; IC50 [11]: 0.07 µM; Activity [12]: Not Active; microsomal CLint [13]: 24 µL/min/mg; IC50 [14]: 2 µM
Cn1cc(CCC(=O)N2CCc3cccc4c3C2CNC4=O)cn1 (stereo not drawn)	0.014 µM	0.42 µM	
O=C1NCC2c3c(cccc31)CCN2C(=O)c1cccc(Cl)c1 (stereo not drawn)	0.037 µM		
O=C1NCC2c3c(cccc31)CCN2C(=O)NCc1ccccc1 (stereo not drawn)	0.012 µM	0.69 µM	
O=C1NCC2c3c(cccc31)CCN2C(=O)CCn1cnc2ccccc21 (stereo not drawn)	0.001 µM	1.6 µM	
O=C1NCC2c3c(cccc31)CCN2C(=O)Oc1ccccc1 (stereo not drawn)	0.009 µM	1.4 µM	
O=C1NCC2c3c(cccc31)CCN2C(=O)CN1CCCCC1 (stereo not drawn)	0.006 µM	0.28 µM	microsomal CLint [13]: 18 µL/min/mg

SMILES	IC50 [1]	EC50 [2]	other results
O=C1NCC2c3c(cccc31)CCN2C(=O)Cc1ccc(Cl)cc1 (stereo not drawn)	0.005 µM	0.65 µM	
CCN(CC)Cc1ccc(C(=O)N2CCc3cccc4c3C2CNC4=O)cc1 (stereo not drawn)	0.013 µM	0.31 µM	
O=C1NCC2c3c(cccc31)CCN2C(=O)Cc1ccc(Br)cc1 (stereo not drawn)	0.007 µM	0.2 µM	
O=C1NCC2c3c(cccc31)CCN2C(=O)CN1CCC(c2ccccc2)CC1 (stereo not drawn)	0.0005 µM	0.41 µM	
O=C1NCC2c3c(cccc31)CCN2C(=O)c1ccccc1 (stereo not drawn)	0.004 µM	0.84 µM	
CC(=O)N1CCC[C@H]1C(=O)N1CCc2cccc3c2C1CNC3=O (stereo partly drawn)	0.014 µM	2.8 µM	
O=C1NCC2c3c(cccc31)CCN2C(=O)Cc1ccc(OCc2ccccc2)cc1 (stereo not drawn)	0.016 µM	0.58 µM	
O=C1NCC2c3c(cccc31)CCN2C(=O)Cc1ccccn1 (stereo not drawn)	0.013 µM	0.23 µM	
O=C1NCC2NCCc3cccc1c32 (stereo not drawn)	0.14 µM		inhibition [15]: 11%
Cc1c(CC(=O)N2CCc3cccc4c3C2CNC4=O)sc2ccccc12 (stereo not drawn)	0.013 µM	1.3 µM	
CN1CCN(CC(=O)N2CCc3cccc4c3C2CNC4=O)CC1 (stereo not drawn)	0.097 µM	3.5 µM	
O=C1NCC2c3c(cccc31)CCN2C(=O)C1CCCC1 (stereo not drawn)	0.011 µM	0.55 µM	
Nc1cccc2c1CCNC2=O	0.0005 µM		
O=C1NCC2c3c(cccc31)CCN2Cc1ccccc1 (stereo not drawn)	0.19 µM	5.2 µM	
O=C1NCC2c3c(cccc31)CCN2S(=O)(=O)Cc1ccccc1 (stereo not drawn)	0.083 µM	2.7 µM	
O=C1NCC2c3c(cccc31)CCN2C(=O)Cc1cccc(Cl)c1 (stereo not drawn)	0.005 µM	1.1 µM	
O=C(O)CCCC(=O)N1CCc2cccc3c2C1CNC3=O (stereo not drawn)	0.015 µM	5 µM	
O=C1NCC2c3c(cccc31)CCN2C(=O)c1ccc(C(=O)N2CCCNCC2)cc1 (stereo not drawn)	0.13 µM		
O=C1NCC2c3c(cccc31)CCN2C(=O)CN1CCN(c2ccccc2)CC1 (stereo not drawn)	0.011 µM	0.44 µM	
O=C1NCC2c3c(cccc31)CCN2C(=O)OCc1ccccc1 (stereo not drawn)	0.014 µM	0.13 µM	
Cc1csc(CC(=O)N2CCc3cccc4c3C2CNC4=O)n1 (stereo not drawn)	0.006 µM	2.9 µM	
N#Cc1ccc(CC(=O)N2CCc3cccc4c3C2CNC4=O)cc1 (stereo not drawn)	0.009 µM	0.2 µM	
O=C1NCC2c3c(cccc31)CCN2C(=O)Cc1ccccc1Cl (stereo not drawn)	0.016 µM	0.9 µM	
